pIC50: −log10 of the molar value. Converted amounts (≈) assume the structure as drawn. The source made the active and inactive calls.
Assays:
Homo sapiens [1] = species: Homo sapiens; assay: (§1) Inhibition of NF-kappaB activity in TNF-alpha stimulated human HEK-293/NF-kB-luc cells incubated for 30 mins prior to TNF-alpha challenge for 4 hrs by luciferase reporter gene assay
Procedure, shortened: (§2)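 HEK293/NF-κB-luc cells were prestained with 2 μM CMFDA for 1 h, reseeded at 4 × 10^4 cells/well overnight in phenol red-free, serum-free DMEM, pretreated 30 min with compound or 0.1% DMSO vehicle, then stimulated with TNF-α 2 ng/mL for 4 h. Lysates were read for firefly luciferase, normalized to CMFDA fluorescence for cell number. Screen at 30 μM; IC50 determined for selected compounds.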

HEK293 = assay: Growth inhibition of TNF-alpha stimulated human HEK-293/NF-kB-luc cells assessed as cell viability at 30 uM incubated for 30 mins prior to TNF-alpha challenge for 4 hrs by CellTracker Green CMFDA staining; type: cell-based; conditions: hek293, 4 h
Procedure, shortened: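 Cells loaded 1 h with 2 μM CellTracker Green CMFDA in serum-free medium, reseeded at 4 × 10^4 cells/well overnight in phenol red-free, FBS-free DMEM. Pretreated with test compound or vehicle (0.1% DMSO) for 30 min, then TNF-α 2 ng/mL for 4 h. After lysis, CMFDA fluorescence was compared with vehicle-treated cells.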

[2] = as §1; conditions: for pIC50: Homo sapiens, HEK293, read-out: IC50; procedure, shortened: as §2
Homo sapiens [3] = species: Homo sapiens; assay: Inhibition of NF-kappaB activity in TNF-alpha stimulated human HEK-293/NF-kB-luc cells at 30 uM incubated for 30 mins prior to TNF-alpha challenge for 4 hrs by luciferase reporter gene assay; procedure, shortened: as §2
[4] = Toxicity against brine shrimp; type: organism-based; conditions: artemia, in vivo; read-out: LD50 (the source's name)
[5] = Acute toxicity in po dosed mouse; type: organism-based; conditions: in vivo

Q: With `COc1cc(C(=O)O)cc(OC)c1O` as the compound, how does the inhibition (Homo sapiens [1]) read?
A: The inhibition was “inactive”.

Q: What does the source list for `COc1cc2ccc(=O)oc2cc1O` [SCOPOLETIN]?
A: Activity (HEK293): Non-toxic; inhibition (Homo sapiens [1]): inactive

Q: With `O=C(O)c1ccc(O)c(-c2cc(C(=O)O)ccc2O)c1` as the compound, how does the inhibition (Homo sapiens [1]) read?
A: The inhibition was “inactive”.

Q: With `CC(=O)O[C@@H](CC[C@@H](OC(C)=O)[C@]1(C)CC[C@H]([C@@](C)(O)CCC=C(C)C)O1)[C@@]1(C)CC[C@H]([C@@](C)(O)CCC=C(C)C)O1` as the compound, how does the Activity (HEK293) read?
A: The Activity was “Non-toxic”.

Q: What about the inhibition (Homo sapiens [1]) of the same compound?
A: The inhibition was “inactive”.

Q: For `CC1=CC(=O)[C@@]2(C)C1=CC(=O)[C@]1(C)[C@@H]2[C@@H](O)[C@@H]2OC(=O)[C@H]1[C@H]2C` [LAURYCOLACTONE B], which Activity (HEK293) is on record?
A: The Activity was “Non-toxic”.

Q: What about the IC50 [2] of the same compound?
A: The IC50 was “Not Active”.

Q: What does the source list for `COc1ccc2c3ccnc4ccc(=O)n(c2c1)c43`?
A: Activity (HEK293): Non-toxic; pIC50 [2]: 5.13; inhibition (Homo sapiens [3]): > 50%

Q: With `COc1ccc(-c2oc3c(OC)c(OC)c(OC)c(OC)c3c(=O)c2OC)cc1OC` [3,5,6,7,8,3',4'-HEPTAMETHOXYFLAVONE] as the compound, how does the Activity (HEK293) read?
A: Its Activity is “Non-toxic”.

Q: What about the pIC50 [2] of the same compound?
A: The pIC50 was 4.63.

Q: What about the inhibition (Homo sapiens [3]) of the same compound?
A: Its inhibition is > 50%.

Q: What does the source list for `CC1=CC(=O)[C@@H](O)[C@]2(C)[C@H]3[C@@]4(O)OC[C@@]35[C@@H](C[C@@H]12)OC(=O)[C@H](O)[C@@]5(O)[C@@H](C)[C@H]4O`?
A: LC50 [4]: 10.3 µg/mL (≈ 25.1 µM); Activity (HEK293): Non-toxic; pIC50 [2]: 6.15; inhibition (Homo sapiens [3]): > 50%

Q: With `COc1cc2ccc(=O)oc2c(O)c1OC` as the compound, how does the Activity (HEK293) read?
A: The Activity was “Non-toxic”.

Q: What about the inhibition (Homo sapiens [1]) of the same compound?
A: The inhibition was “inactive”.

Q: With `COc1cc(C=O)ccc1O` as the compound, how does the inhibition (Homo sapiens [1]) read?
A: The inhibition was “inactive”.

Q: What does the source list for `C[C@H]1[C@H]2OC(=O)[C@@H]1[C@]1(C)C(=O)C=C3[C@H](C)CC(=O)[C@@H](O)[C@]3(C)[C@H]1[C@H]2O`?
A: Activity (HEK293): Non-toxic; pIC50 [2]: 4.74; inhibition (Homo sapiens [3]): > 50%

Q: For `C=C1[C@@H](O)[C@@]2(O)OC[C@]34[C@H]2[C@@]2(C)[C@H](O)C(=O)C=C(C)[C@@H]2C[C@H]3OC(=O)[C@H](O)[C@@]14O` [EURYCOMANONE], which LC50 [4] is on record?
A: The LC50 was 3.5 µg/mL (≈ 8.57 µM).

Q: What about the LD50 [5] of the same compound?
A: The LD50 was 50 mg/kg.

Q: And the Activity (HEK293)?
A: Its Activity is “Non-toxic”.

Q: What about the pIC50 [2] of the same compound?
A: Its pIC50 is 5.62.

Q: What about the inhibition (Homo sapiens [3]) of the same compound?
A: The inhibition was > 50%.

Q: With `C[C@@H]1CC[C@]2(C(=O)O[C@@H]3O[C@H](CO)[C@@H](O)[C@H](O)[C@H]3O)CC[C@]3(C)C(=CC[C@@H]4[C@@]5(C)CC[C@H](O)[C@@](C)(CO)[C@@H]5CC[C@]43C)[C@@H]2[C@]1(C)O` [PEDUNCULOSIDE] as the compound, how does the Activity (HEK293) read?
A: The Activity was “Non-toxic”.

Q: And the inhibition (Homo sapiens [1])?
A: Its inhibition is “inactive”.

Q: With `COc1cc2c3ccnc4ccc(=O)n(c2cc1OC)c43.Cl` as the compound, how does the Activity (HEK293) read?
A: The Activity was “Non-toxic”.

Q: And the pIC50 [2]?
A: The pIC50 was 4.71.

Q: And the inhibition (Homo sapiens [3])?
A: The inhibition was > 50%.

Q: Which Activity (HEK293) does the source give for `CC1=CC(=O)[C@@H](O)[C@@]2(C)C1=CC(=O)[C@]1(C)[C@@H]2[C@@H](O)[C@@H]2OC(=O)[C@H]1[C@H]2C` here?
A: Its Activity is “Non-toxic”.

Q: And the pIC50 [2]?
A: Its pIC50 is 5.21.

Q: And the inhibition (Homo sapiens [3])?
A: Its inhibition is > 50%.

Q: With `COc1cc(C(=O)O)ccc1O` as the compound, how does the inhibition (Homo sapiens [1]) read?
A: Its inhibition is “inactive”.

Q: For `CC1=CC(=O)[C@]2(C)[C@H]3[C@@H](O)[C@@H]4OC(=O)[C@@H]([C@H]4C)[C@]3(C)C(=O)C[C@@H]12` [LAURYCOLACTONE A], which Activity (HEK293) is on record?
A: The Activity was “Non-toxic”.

Q: What about the IC50 [2] of the same compound?
A: Its IC50 is “Not Active”.

Q: Which Activity (HEK293) does the source give for `O=c1ccc2nccc3c4ccc(O)cc4n1c23` here?
A: The Activity was “Non-toxic”.

Q: What about the pIC50 [2] of the same compound?
A: The pIC50 was 5.42.

Q: What about the inhibition (Homo sapiens [3]) of the same compound?
A: Its inhibition is > 50%.

Q: With `CC1=CC(=O)[C@@H](O)[C@]2(C)[C@H]3C(=O)[C@H](O)[C@H](C)[C@@H]4CC(=O)O[C@H](C[C@@H]12)[C@]34C` as the compound, how does the Activity (HEK293) read?
A: The Activity was “Non-toxic”.

Q: And the pIC50 [2]?
A: The pIC50 was 5.72.

Q: What about the inhibition (Homo sapiens [3]) of the same compound?
A: Its inhibition is > 50%.

Q: Which Activity (HEK293) does the source give for `COC(=O)c1nccc2c1[nH]c1ccccc12` here?
A: The Activity was “Non-toxic”.

Q: And the pIC50 [2]?
A: The pIC50 was 4.53.

Q: What about the inhibition (Homo sapiens [3]) of the same compound?
A: The inhibition was > 50%.

Q: Which Activity (HEK293) does the source give for `C=C1C(=O)O[C@@H]2C3O[C@]3(C)CC/C=C(\C)CC[C@@H]12` (stereo partly drawn) here?
A: Its Activity is “Non-toxic”.

Q: What about the pIC50 [2] of the same compound?
A: Its pIC50 is 5.82.

Q: Which Activity (HEK293) does the source give for `COc1c(O)c2nccc3c4ccccc4n(c1=O)c23` [PICRASIDINE Q] here?
A: Its Activity is “Non-toxic”.

Q: And the inhibition (Homo sapiens [3])?
A: Its inhibition is “inactive”.

Q: Which Activity (HEK293) does the source give for `CC1=C[C@H](O)[C@@H](O)[C@@]2(C)[C@H]1CC(=O)[C@@]1(C)[C@H]3C(=O)O[C@H]([C@@H]3C)[C@H](O)[C@@H]12` [EURYCOLACTONE E] here?
A: Its Activity is “Non-toxic”.

Q: What about the pIC50 [2] of the same compound?
A: The pIC50 was 5.42.

Q: What about the inhibition (Homo sapiens [3]) of the same compound?
A: The inhibition was > 50%.

Q: Which results are given for `CC1=CC(=O)[C@@H](O)[C@]2(C)[C@H]3[C@@H](O)[C@@H]4OC(=O)[C@@H]([C@H]4C)[C@]3(C)[C@H](O)C[C@@H]12`?
A: Activity (HEK293): Non-toxic; pIC50 [2]: 5.82; inhibition (Homo sapiens [3]): > 50%

Q: Which results are given for `CC1=CC(=O)[C@@H](O)[C@]2(C)[C@H]3[C@@H](O)[C@H](O)[C@H](C)[C@]4(O)[C@@H](O)C(=O)O[C@H](C[C@@H]12)[C@]34C`?
A: LC50 [4]: 324 µg/mL (≈ 816 µM); Activity (HEK293): Non-toxic; pIC50 [2]: 6.00; inhibition (Homo sapiens [3]): > 50%

Q: Which results are given for `CC1=CC(=O)[C@@H](O)[C@@]2(C)[C@H]1CC(=O)[C@@]1(C)[C@H]3C(=O)O[C@H]([C@@H]3C)[C@H](O)[C@@H]12` [EURYCOMALACTONE]?
A: Activity (HEK293): Non-toxic; pIC50 [2]: 6.30; inhibition (Homo sapiens [3]): > 50%

Q: With `O=c1ccc2nccc3c4ccc(O[C@@H]5O[C@H](CO)[C@@H](O)[C@H](O)[C@H]5O)cc4n1c23` as the compound, how does the Activity (HEK293) read?
A: The Activity was “Non-toxic”.

Q: What about the inhibition (Homo sapiens [3]) of the same compound?
A: Its inhibition is “inactive”.

Q: Which inhibition (Homo sapiens [1]) does the source give for `COc1cc(C)c2c(=O)cc(C[C@H](C)O)oc2c1[C@@H]1O[C@H](CO)[C@@H](O)[C@H](O)[C@H]1OC(=O)/C=C/c1ccc(O)cc1` here?
A: The inhibition was “inactive”.

Q: Which LC50 [4] does the source give for `CC1=CC(=O)[C@@H](O)[C@@]2(C)[C@H]1[C@@H](O)[C@H]1OC(=O)C3[C@@H](C)[C@H](O)[C@H](O)[C@H]2[C@]31C` (stereo partly drawn) [LONGILACTONE] here?
A: The LC50 was 145 µg/mL (≈ 395 µM).

Q: What about the Activity (HEK293) of the same compound?
A: Its Activity is “Non-toxic”.

Q: And the pIC50 [2]?
A: Its pIC50 is 5.33.

Q: What about the inhibition (Homo sapiens [3]) of the same compound?
A: The inhibition was > 50%.
